Laboratory results reported in ChEMBL document CHEMBL4130549, “Synthesis and bioactivities study of new antibacterial peptide mimics: The dialkyl cationic amphiphiles” (Eur J Med Chem, 2018).
Calls of active or inactive are those of the source. The calls are words filed in the database; no cut-off is given here.

How the values were obtained:
Staphylococcus aureus [1] = assay: Antibacterial activity against methicillin-resistant Staphylococcus aureus isolate M10 after 16 to 20 hrs by broth microdilution method; type: functional
How it was run: (§1)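 CLSI broth microdilution in cation-adjusted Mueller-Hinton broth. A 4-6 h culture was diluted to about 10⁶ CFU/mL and mixed 1:1 with twofold compound dilutions (256–0.5 µg/mL before mixing) prepared from aqueous stocks. Plates were incubated at 37 °C for 16-20 h. Each concentration was tested in duplicate, and the experiment was repeated at least twice.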

Staphylococcus aureus [2] = assay: Antibacterial activity against methicillin-resistant Staphylococcus aureus isolate M1 after 16 to 20 hrs by broth microdilution method; type: functional; how it was run: as §1
Klebsiella pneumoniae [3] = assay: Antibacterial activity against carbapenemase-producing Klebsiella pneumoniae isolate K9 after 16 to 20 hrs by broth microdilution method; type: functional
How it was run: (§2)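 Broth microdilution per CLSI in cation-adjusted Mueller-Hinton broth; 4-6 h cultures (~10⁸ CFU/mL) diluted to ~10⁶ CFU/mL and mixed 1:1 with twofold dilutions of water-dissolved compound (256 to 0.5 µg/mL). Incubated 16-20 h at 37 °C; MIC read visually. Each concentration run in duplicate, whole experiment repeated at least twice. MRSA, KPC and NDM-1 strains were clinical isolates.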

Klebsiella pneumoniae [4] = assay: Antibacterial activity against carbapenemase-producing Klebsiella pneumoniae isolate K6 after 16 to 20 hrs by broth microdilution method; type: functional; how it was run: as §2
Enterobacteriaceae [5] = assay: Antibacterial activity against NDM-1-producing Enterobacteriaceae isolate N3 after 16 to 20 hrs by broth microdilution method; type: functional; how it was run: as §2
[6] = Hemolytic activity in sheep RBC after 1 hr; type: ADME, cell-based, Ovis aries, Erythrocyte; settings: sheep red blood cells (erythrocytes)
How it was run: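 Sheep RBCs suspended at 5% in PBS; 150 µL added to 50 µL compound dilutions (5120 to 10 µg/mL series). Incubated 1 h at 37 °C, then centrifuged; supernatant absorbance read at 540 nm. Lysis (%) = (A−A0)/(Atotal−A0)×100, with untreated 5% RBC as A0 and 0.1% Triton X-100 as total.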

Escherichia coli [7] = assay: Induction of outer membrane permeabilization in Escherichia coli ATCC 25922 at 20 ug/ml measured every 2 mins for 12 mins by NPN staining based fluorescence assay; type: functional, organism-based
How it was run: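 Mid-log E. coli (~10^8 CFU/mL) in black plates pre-incubated about 40 min with NPN (10 µM, 50 µL). Baseline read 8 min (ex 350/em 420 nm), then compound added to 20 µg/mL final and fluorescence followed every 2 min for 12 min. Water-treated control.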

Klebsiella pneumoniae [8] = assay: Antibacterial activity against carbapenemase-producing Klebsiella pneumoniae isolate K7 after 16 to 20 hrs by broth microdilution method; type: functional; how it was run: as §2
Staphylococcus aureus [9] = assay: Antibacterial activity against methicillin-resistant Staphylococcus aureus isolate M9 after 16 to 20 hrs by broth microdilution method; type: functional; how it was run: as §1
Klebsiella pneumoniae [10] = assay: Antibacterial activity against carbapenemase-producing Klebsiella pneumoniae isolate K3 after 16 to 20 hrs by broth microdilution method; type: functional; how it was run: as §2
Escherichia coli [11] = assay: Antibacterial activity against Escherichia coli ATCC 25922 after 16 to 20 hrs by broth microdilution method; type: functional; how it was run: as §2
Escherichia coli [12] = assay: Induction of cytoplasmic membrane depolarization in Escherichia coli ATCC 25922 at 20 ug/ml measured every 2 mins for 12 mins by diSC35 staining based fluorescence assay; type: functional, organism-based
How it was run: (§3)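 Mid-log cells (4–6 h) pelleted, washed and resuspended (~10^8 CFU/mL) in PBS for S. aureus, or in 5 mM HEPES, 5 mM glucose and 100 mM KCl (1:1:1) for E. coli. Preloaded with diSC35 (10 µM, 50 µL), 30 min for S. aureus and 40 min plus EDTA (200 µM, 50 µL) for E. coli. Baseline read 8 min (ex 622/em 670 nm), then compound added to 20 µg/mL final and read every 2 min for 12 min. Water control.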

Enterobacteriaceae [13] = assay: Antibacterial activity against NDM-1-producing Enterobacteriaceae isolate N9 after 16 to 20 hrs by broth microdilution method; type: functional; how it was run: as §2
Klebsiella pneumoniae [14] = assay: Antibacterial activity against carbapenemase-producing Klebsiella pneumoniae isolate K10 after 16 to 20 hrs by broth microdilution method; type: functional; how it was run: as §2
Staphylococcus aureus [15] = assay: Induction of cytoplasmic membrane depolarization in Staphylococcus aureus ATCC 29213 at 20 ug/ml measured every 2 mins for 12 mins by diSC35 staining based fluorescence assay; type: functional, organism-based; how it was run: as §3
Staphylococcus aureus [16] = assay: Antibacterial activity against methicillin-resistant Staphylococcus aureus isolate M3 after 16 to 20 hrs by broth microdilution method; type: functional; how it was run: as §1
Enterobacteriaceae [17] = assay: Antibacterial activity against NDM-1-producing Enterobacteriaceae isolate N7 after 16 to 20 hrs by broth microdilution method; type: functional; how it was run: as §2
Enterobacteriaceae [18] = assay: Antibacterial activity against NDM-1-producing Enterobacteriaceae isolate N1 after 16 to 20 hrs by broth microdilution method; type: functional; how it was run: as §2
Enterobacteriaceae [19] = assay: Antibacterial activity against NDM-1-producing Enterobacteriaceae after 16 to 20 hrs by broth microdilution method; type: functional; how it was run: as §2
Enterobacteriaceae [20] = assay: Antibacterial activity against NDM-1-producing Enterobacteriaceae isolate N10 after 16 to 20 hrs by broth microdilution method; type: functional; how it was run: as §2
Escherichia coli [21] = assay: Induction of inner membrane permeabilization in Escherichia coli ATCC 25922 at 20 ug/ml measured every 2 mins for 12 mins by propidium iodide staining based fluorescence assay; type: functional, organism-based
How it was run: (§4)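 Mid-log cells (~10^8 CFU/mL) pre-incubated with propidium iodide (10 µM, 50 µL), 30 min for S. aureus and 40 min for E. coli. Fluorescence (ex 535/em 617 nm) read for 8 min, then compound added to 20 µg/mL final and monitored every 2 min for 12 min. Water-treated control.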

Enterobacteriaceae [22] = assay: Antibacterial activity against NDM-1-producing Enterobacteriaceae isolate N6 after 16 to 20 hrs by broth microdilution method; type: functional; how it was run: as §2
Enterobacteriaceae [23] = assay: Antibacterial activity against NDM-1-producing Enterobacteriaceae isolate N4 after 16 to 20 hrs by broth microdilution method; type: functional; how it was run: as §2
Staphylococcus aureus [24] = assay: Antibacterial activity against methicillin-resistant Staphylococcus aureus isolate M7 after 16 to 20 hrs by broth microdilution method; type: functional; how it was run: as §1
Staphylococcus aureus [25] = assay: Antibacterial activity against methicillin-resistant Staphylococcus aureus isolate M4 after 16 to 20 hrs by broth microdilution method; type: functional; how it was run: as §1
Staphylococcus aureus [26] = assay: Antibacterial activity against methicillin-resistant Staphylococcus aureus isolate M5 after 16 to 20 hrs by broth microdilution method; type: functional; how it was run: as §1
Klebsiella pneumoniae [27] = assay: Antibacterial activity against carbapenemase-producing Klebsiella pneumoniae isolate K1 after 16 to 20 hrs by broth microdilution method; type: functional; how it was run: as §2
Staphylococcus aureus [28] = assay: Induction of inner membrane permeabilization in Staphylococcus aureus ATCC 29213 at 20 ug/ml measured every 2 mins for 12 mins by propidium iodide staining based fluorescence assay; type: functional, organism-based; how it was run: as §4
Staphylococcus aureus [29] = assay: Antibacterial activity against Staphylococcus aureus ATCC 29213 after 16 to 20 hrs by broth microdilution method; type: functional; how it was run: as §1
Staphylococcus aureus [30] = assay: Antibacterial activity against methicillin-resistant Staphylococcus aureus isolate M8 after 16 to 20 hrs by broth microdilution method; type: functional; how it was run: as §1
Klebsiella pneumoniae [31] = assay: Antibacterial activity against carbapenemase-producing Klebsiella pneumoniae isolate K2 after 16 to 20 hrs by broth microdilution method; type: functional; how it was run: as §2
Enterobacteriaceae [32] = assay: Antibacterial activity against NDM-1-producing Enterobacteriaceae isolate N2 after 16 to 20 hrs by broth microdilution method; type: functional; how it was run: as §2
Enterobacteriaceae [33] = assay: Antibacterial activity against NDM-1-producing Enterobacteriaceae isolate N5 after 16 to 20 hrs by broth microdilution method; type: functional; how it was run: as §2
Salmonella enterica = assay: Antibacterial activity against Salmonella enterica after 16 to 20 hrs by broth microdilution method; type: functional; how it was run: as §2
Enterococcus faecalis = assay: Antibacterial activity against Enterococcus faecalis after 16 to 20 hrs by broth microdilution method; type: functional; how it was run: as §2
Staphylococcus aureus [34] = assay: Antibacterial activity against methicillin-resistant Staphylococcus aureus isolate M6 after 16 to 20 hrs by broth microdilution method; type: functional; how it was run: as §1
Klebsiella pneumoniae [35] = assay: Antibacterial activity against carbapenemase-producing Klebsiella pneumoniae isolate K5 after 16 to 20 hrs by broth microdilution method; type: functional; how it was run: as §2
Staphylococcus aureus [36] = assay: Antibacterial activity against methicillin-resistant Staphylococcus aureus after 16 to 20 hrs by broth microdilution method; type: functional; how it was run: as §1
Enterobacteriaceae [37] = assay: Antibacterial activity against NDM-1-producing Enterobacteriaceae isolate N8 after 16 to 20 hrs by broth microdilution method; type: functional; how it was run: as §2
Klebsiella pneumoniae [38] = assay: Antibacterial activity against carbapenemase-producing Klebsiella pneumoniae isolate K4 after 16 to 20 hrs by broth microdilution method; type: functional; how it was run: as §2
Staphylococcus aureus [39] = assay: Antibacterial activity against methicillin-resistant Staphylococcus aureus isolate M2 after 16 to 20 hrs by broth microdilution method; type: functional; how it was run: as §1
Klebsiella pneumoniae [40] = assay: Antibacterial activity against carbapenemase-producing Klebsiella pneumoniae isolate K8 after 16 to 20 hrs by broth microdilution method; type: functional; how it was run: as §2
Klebsiella pneumoniae [41] = assay: Antibacterial activity against carbapenemase-producing Klebsiella pneumoniae after 16 to 20 hrs by broth microdilution method; type: functional; how it was run: as §2

SMILES: CCCCCCCCCCCN(CCCCCCCCCCC)C(=O)[C@@H](N)CCCCN.Cl.Cl
- MIC (Staphylococcus aureus [1]): 4 µg/mL
- MIC (Staphylococcus aureus [2]): 2 µg/mL
- MIC (Klebsiella pneumoniae [3]): 32 µg/mL
- MIC (Klebsiella pneumoniae [4]): 32 µg/mL
- MIC (Enterobacteriaceae [5]): 32 µg/mL
- HC50 at 1 h [6]: 89 µg/mL
- Activity (Escherichia coli [7]): Active
- MIC (Klebsiella pneumoniae [8]): 32 µg/mL
- MIC (Staphylococcus aureus [9]): 4 µg/mL
- MIC (Klebsiella pneumoniae [10]): 16 µg/mL
- MIC (Escherichia coli [11]): 16 µg/mL
- Activity (Escherichia coli [12]): Active
- MIC (Enterobacteriaceae [13]): 32 µg/mL
- MIC (Klebsiella pneumoniae [14]): 32 µg/mL
- Activity (Staphylococcus aureus [15]): Active
- MIC (Staphylococcus aureus [16]): 2 µg/mL
- MIC (Enterobacteriaceae [17]): 16 µg/mL
- MIC (Enterobacteriaceae [18]): 32 µg/mL
- MIC (Enterobacteriaceae [19]): 32 µg/mL
- MIC (Enterobacteriaceae [20]): 32 µg/mL
- Activity (Escherichia coli [21]): Active
- MIC (Enterobacteriaceae [22]): 32 µg/mL
- MIC (Enterobacteriaceae [23]): 32 µg/mL
- MIC (Staphylococcus aureus [24]): 4 µg/mL
- MIC (Staphylococcus aureus [25]): 2 µg/mL
- MIC (Staphylococcus aureus [26]): 4 µg/mL
- MIC (Klebsiella pneumoniae [27]): 32 µg/mL
- Activity (Staphylococcus aureus [28]): Active
- MIC (Staphylococcus aureus [29]): 4 µg/mL
- MIC (Staphylococcus aureus [30]): 4 µg/mL
- MIC (Klebsiella pneumoniae [31]): 16 µg/mL
- MIC (Enterobacteriaceae [32]): 32 µg/mL
- MIC (Enterobacteriaceae [33]): 32 µg/mL
- MIC (Salmonella enterica): 8 µg/mL
- MIC (Enterococcus faecalis): 2 µg/mL
- MIC (Staphylococcus aureus [34]): 4 µg/mL
- MIC (Klebsiella pneumoniae [35]): 32 µg/mL
- MIC (Staphylococcus aureus [36]): 4 µg/mL
- MIC (Enterobacteriaceae [37]): 16 µg/mL
- MIC (Klebsiella pneumoniae [38]): 8 µg/mL
- MIC (Staphylococcus aureus [39]): 1 µg/mL
- MIC (Klebsiella pneumoniae [40]): 8 µg/mL
- MIC (Klebsiella pneumoniae [41]): 8 µg/mL
